Sampled rows, rich in hits. Any-hit rate of the full collection: about 3.5%.
ERAP1 HTS inh – human ERAP1 aminopeptidase inhibitors, primary screen, biochemical, single point, plate reader. Endoplasmic reticulum aminopeptidase 1 (Homo sapiens), Q9NZ08. recombinant ERAP1, Leu-AMC fluorescence, 60 min. inhibition, % at 10.7 µM. hit rate 0.15% among 340,000. AID 652197, 2013;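 active = mean replicate inhibition of at least 30%, or all replicates individually reaching that 30% level; inactive = mean below 30% and not every replicate reaching it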;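 also: 0% = neutral control wells and 100% = L-leucinethiol positive control wells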
Cneo AK release – Cryptococcus neoformans cell lysis inducers, primary screen, AK release luminescence, single concentration; C. neoformans lysis, adenylate kinase release luminescence, 4 h; normalised: neutral wells 0, clomiphene wells 100; lysis activity, % at 15 µM; hit rate 0.2% among 360,000; AID 651654, 2012;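 active = mean lysis activity across replicates of at least 80%, whatever share of replicates individually reach that level; inactive = mean lysis activity below 80%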
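Test system: log-phase Cryptococcus neoformans yeast cells; Quantity: yeast cell density of 5 × 10^6 cells/mL; Buffer or medium: YPD; Doses: single compound concentration per well; Timing: 4 h at 37 °C static, read 1 h later; Measured by: AK luminescence; Read-out basis: lysis from increased AK signal; Control set: Clomiphene as positive control.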
MITF act – activators of MITF-driven TRPM1 promoter reporter, primary screen, cell-based, SK-MEL-5, luciferase, single point; SK-MEL-5 TRPM1-promoter luciferase, 24 h; % of positive control, neutral wells = 0; activation, % at 12.5 µM; hit rate 0.75% among 300,000;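 active = mean activation of at least 80% with every replicate also reaching 80%; inconclusive = mean reaches 80% but some replicate falls short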;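 also: 0% = neutral control wells and 100% = parthenolide positive control wells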
Wnt bcat act – Wnt/beta-catenin pathway activators, primary screen, cell-based, plate reader, single point; activation, % at 9.35 µM; AID 743398, 2014; hit rate 1.2% among 300,000; Wnt/beta-catenin reporter cell assay, activator; in the data active = activation above about 30%, passing the limit was not always enough; inconclusive = no clear call, values can overlap the other calls;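 also: 0% = neutral control wells and 100% = positive control wells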
esBAF inh – Bmi1 luciferase reporter increase in mESCs, primary screen, esBAF inhibitor project, mouse ES cells, Bmi1 luciferase knock-in, single point; AID 602393, 2012; reporter increase, % at 12.5 µM; 24 h; 100% = twice the neutral-well signal; hit rate 2% among 350,000; in the data active = activation above about 40%; inconclusive = no clear call, values can overlap the other calls;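 also: 0% = median of the plate's neutral control wells and 100% = double that signal; a rise in the Bmi1 reporter signal indicates esBAF inhibition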
HIV Env fusion – inhibitors of HIV-1 Env-driven cell-cell fusion, primary screen, HeLa-JRFL effector, CEM21 target cells, luciferase; inhibition, % at 12.3 µM; hit rate 1.1% among 360,000;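 active = mean replicate inhibition score of at least 50 and every replicate individually at or above 50; inconclusive = only one of the two criteria met; inactive = mean below 50 and not all replicates reaching 50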;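 also: 0% = plate neutral controls and 100% = maraviroc near 300 nM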
The depositor's hits bear a star; ? = inconclusive; . = no result shown; [ ] = another dose, or the depositor's remark.

SMILES	ERAP1 HTS inh	Cneo AK release	MITF act	Wnt bcat act	esBAF inh	HIV Env fusion
Clc1ccccc1/C=C/c1nc(-c2cccnc2)no1	1	-3	84*	39*	21	-66
Cc1nonc1NC(=O)c1oc2ccc(F)cc2c1C	0	0	12	1	19	-14
Cc1cc(OCC(=O)Nc2ccncc2)ccc1Cl	-4	2	0	-4	-6	15
COc1cc2nc(NC(=O)c3ccccc3)[nH]c(=O)c2cc1OC	.	0	15	-5	-7	-38
Cc1cc(Sc2nnc(N)s2)c2ccccc2n1	3	.	.	-9	33	53
C[C@@H]1CCCCO[C@@H](CN(C)C(=O)CCCN(C)C)[C@@H](C)CN([C@@H](C)CO)C(=O)c2cc(NS(=O)(=O)c3ccc(F)cc3)ccc2O1	2	-2	.	.	6	7[16.7 µM]
CO[C@@H]1CN(C)C(=O)c2cc(NS(=O)(=O)c3ccc(Cl)cc3)ccc2OC[C@H](C)NC[C@H]1C	-6	-2	.	.	3	-6[16.7 µM]
CC(C)NC(=O)Nc1cccc2c1O[C@H](CN(C)C)[C@@H](C)CN([C@@H](C)CO)C2=O	-3	0	.	.	-3	-12[16.7 µM]
COc1ccc(CCNC(=O)c2ccc3nc(N4CCCCC4)sc3c2)cc1OC	0	-1	.	-5	51*	-10
O=C(NC(=S)Nc1ccc(Br)cn1)c1cccs1	-2	-3	22	59*	.	-28
CCC(=O)Nc1cc(-c2nn(C)c(=O)c3ccccc23)ccc1OC	.	-2	-18	.	-6	-8
Fc1ccc(-c2nc(-c3cccs3)[nH]c2-c2ccc(F)cc2)cc1	2	-6	-16	-1	.	.
CC=Cc1ccc2n(c1=O)C[C@H]1[C@H](CO)[C@@H](C(=O)NC3CCC3)[C@@H]2N1Cc1cccnc1 (mixture of isomers)	0	-5	.	.	-1	.
CCC(C)N(C(=O)c1csnn1)C(C(=O)NC1CCCC1)c1ccc(F)cc1 (centres undefined)	1	-2	.	-1	2	26
COc1ccccc1Nc1ccc(C(=O)NCc2cccs2)cn1	4	1	9	0	-3	3
C[n+]1c2n(c3ccccc31)N=C(c1ccc(Br)cc1)CS2	.	10	.	.	-32	32
CN(C)c1ccc(C=c2c3ccccc3n3c2c2ccccc2[n+]3C)cc1	5	.	9	-19	.	58*
CCN(CCCn1c(SCC#N)nc2ccccc2c1=O)c1ccccc1	.	1	6	.	-5	62*
C[C@@H]1CN([C@H](C)CO)C(=O)c2cccc(NC(=O)Nc3ccc4c(c3)OCO4)c2O[C@@H]1CN(C)S(=O)(=O)c1cn(C)cn1	-1	1	.	.	-2	.
C[C@@H]1CN([C@@H](C)CO)C(=O)c2cc(NS(=O)(=O)c3cccs3)ccc2O[C@@H](C)CCCCO[C@@H]1CN(C)C(=O)Nc1ccc(C(F)(F)F)cc1	0	.	.	.	.	.
COc1cccc(S(=O)(=O)N2C[C@@H](O)COC[C@H]3O[C@H](CC(=O)Nc4ccccc4)CC[C@@H]32)c1	-3	112*	.	.	0	5[16.7 µM]
Cc1nc2ccccc2nc(C)c1=NOCc1cccc(Cl)c1	2	1	-6	-1	12	69*
CCc1cc(C(=O)NNC(=S)Nc2cccc(C)c2)cs1	.	-9	.	39*	50*	-113
O=C(CCNC(=O)c1ccc(Br)cc1)NNC(=O)COc1ccccc1F	2	.	10	1	.	73*
Oc1cccc(Oc2ncc(C(F)(F)F)cc2Cl)c1	2	.	15	64*	.	17
SMILES	ERAP1 HTS inh	Cneo AK release	MITF act	Wnt bcat act	esBAF inh	HIV Env fusion
O=C(NCC[C@@H]1CC[C@@H](NS(=O)(=O)c2ccccc2F)[C@@H](CO)O1)c1ccc(F)cc1	2	31	.	.	-3	61*[16.7 µM]
COc1ccc(/C=N/n2cnnc2SCCO)cc1OC	.	-1	-1	.	6	.
Cn1c(CSc2nc3ccccc3s2)nc2ccccc21	.	14	75	.	50*	-74
COc1cc(C(=O)NCc2ccc(-c3nc4ccccc4s3)cc2)cc(OC)c1OC	0	.	48	-2	.	5
O=C(C[C@@H]1CC[C@H](NC(=O)c2cccc(F)c2)[C@@H](CO)O1)NCc1ccc(Oc2ccccc2)cc1	1	-3	.	.	-8	11[16.7 µM]
Cc1ccc(NC(=O)CSc2nn(-c3ccc(Cl)cc3)c(=S)s2)cc1S(=O)(=O)N(C)C	0	-2	-15	-2	-1	83*
C[C@H](CO)N1C[C@H](C)[C@H](CN(C)S(=O)(=O)c2ccc(Cl)cc2)Oc2ccc(NS(C)(=O)=O)cc2C1=O	.	.	.	.	-4	12[16.7 µM]
COc1ccc(Oc2nccc(-c3ccccc3)c2C#N)cc1	.	-1	65	.	55*	.
Cc1cc(C)nc(NC(=O)c2cccc(Br)c2)n1	-5	2	.	0	-4	-9
O=S(=O)(c1ccc(Cl)s1)N1CCCc2cccc(O)c21	.	1	.	39*	84*	-157
C[C@@H]1CN([C@H](C)CO)C(=O)c2cc(NC(=O)Nc3ccc4c(c3)OCO4)ccc2O[C@@H](C)CCCCO[C@H]1CN(C)C(=O)c1ccccc1	-5	-1	.	.	5	-9[16.7 µM]
O=C(NC1CCCCCC1)c1c(O)c2ccccc2[nH]c1=O	.	2	99*	.	46*	.
O=C(O)CCn1nnc2ccccc21	.	0	1	47*	.	3
CN(C)C(CNC(=O)c1cc2ccccc2oc1=O)c1ccccc1 (centres undefined)	0	-3	99*	29	51*	-52
Cc1ccccc1S(=O)(=O)NCC[C@@H]1CC[C@@H](NC(=O)Nc2cccc(F)c2)[C@@H](CO)O1	1	-1	.	.	11	-13[16.7 µM]
Cc1cccc(Nc2nc(N)nc(-c3oc4ccccc4c3C)n2)c1	.	-1	.	-4	57*	33
